System: HeLa
Assay: Antiproliferative activity against human HeLa cell line at 1000 uM relative to control
Type: functional
Outline: (§1)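 Cells from ATCC grown as monolayers in DMEM with 10% FBS, 2 mM glutamine, penicillin/streptomycin, 37 °C, 5% CO2. Seeded at 2 × 10^4 cells/mL, and after 24 h the medium was replaced with fresh medium containing compound (water/10% DMSO stock, PBS working dilutions 10^-3 to 10^-6 M). Exposure was 72 h, then MTT read-out. Growth % = (A_peptide − A_blank)/(A_control − A_blank) × 100, with inhibition taken relative to untreated cells. Values are means of three experiments run in triplicate.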

SMILES	inhibition at 1000 µM [%]
N[C@@H](Cc1ccc(O)cc1)C(=O)N[C@@H](C(=O)O)C1C2CC3CC(C2)CC1C3 (stereo partly drawn)	20.5

System: HBL
Assay: Antiproliferative activity against human HBL cell line at 10 uM relative to control
Type: functional
Outline: as §1

SMILES	inhibition at 10 µM [%]
N[C@@H](Cc1ccc(O)cc1)C(=O)N[C@@H](C(=O)O)C1C2CC3CC(C2)CC1C3 (stereo partly drawn)	4.7

System: HBL
Assay: Antiproliferative activity against human HBL cell line at 100 uM relative to control
Type: functional
Outline: as §1

SMILES	inhibition at 100 µM [%]
N[C@@H](Cc1ccc(O)cc1)C(=O)N[C@@H](C(=O)O)C1C2CC3CC(C2)CC1C3 (stereo partly drawn)	2.7

System: HBL
Assay: Antiproliferative activity against human HBL cell line at 1000 uM relative to control
Type: functional
Outline: as §1

SMILES	inhibition at 1000 µM [%]
N[C@@H](Cc1ccc(O)cc1)C(=O)N[C@@H](C(=O)O)C1C2CC3CC(C2)CC1C3 (stereo partly drawn)	7.3

System: HT-29
Assay: Antiproliferative activity against human HT29 cell line at 10 uM relative to control
Type: functional
Outline: as §1

SMILES	inhibition at 10 µM [%]
N[C@@H](Cc1ccc(O)cc1)C(=O)N[C@@H](C(=O)O)C1C2CC3CC(C2)CC1C3 (stereo partly drawn)	8.3

System: HT-29
Assay: Antiproliferative activity against human HT29 cell line at 100 uM relative to control
Type: functional
Outline: as §1

SMILES	inhibition at 100 µM [%]
N[C@@H](Cc1ccc(O)cc1)C(=O)N[C@@H](C(=O)O)C1C2CC3CC(C2)CC1C3 (stereo partly drawn)	10.5

System: HT-29
Assay: Antiproliferative activity against human HT29 cell line at 1000 uM relative to control
Type: functional
Outline: as §1

SMILES	inhibition at 1000 µM [%]
N[C@@H](Cc1ccc(O)cc1)C(=O)N[C@@H](C(=O)O)C1C2CC3CC(C2)CC1C3 (stereo partly drawn)	21.8

System: SW-620
Assay: Antiproliferative activity against human SW620 cell line at 10 uM relative to control
Type: functional
Outline: as §1

SMILES	inhibition at 10 µM [%]
N[C@@H](Cc1ccc(O)cc1)C(=O)N[C@@H](C(=O)O)C1C2CC3CC(C2)CC1C3 (stereo partly drawn)	10

System: SW-620
Assay: Antiproliferative activity against human SW620 cell line at 100 uM relative to control
Type: functional
Outline: as §1

SMILES	inhibition at 100 µM [%]
N[C@@H](Cc1ccc(O)cc1)C(=O)N[C@@H](C(=O)O)C1C2CC3CC(C2)CC1C3 (stereo partly drawn)	9.4

System: SW-620
Assay: Antiproliferative activity against human SW620 cell line at 1000 uM relative to control
Type: functional
Outline: as §1

SMILES	inhibition at 1000 µM [%]
N[C@@H](Cc1ccc(O)cc1)C(=O)N[C@@H](C(=O)O)C1C2CC3CC(C2)CC1C3 (stereo partly drawn)	18.7

System: Caco-2
Assay: Antiproliferative activity against human Caco-2 cell line at 10 uM relative to control
Type: functional
Outline: as §1

SMILES	inhibition at 10 µM [%]
N[C@@H](Cc1ccc(O)cc1)C(=O)N[C@@H](C(=O)O)C1C2CC3CC(C2)CC1C3 (stereo partly drawn)	21.4

System: Caco-2
Assay: Antiproliferative activity against human Caco-2 cell line at 100 uM relative to control
Type: functional
Outline: as §1

SMILES	inhibition at 100 µM [%]
N[C@@H](Cc1ccc(O)cc1)C(=O)N[C@@H](C(=O)O)C1C2CC3CC(C2)CC1C3 (stereo partly drawn)	17.5

System: Caco-2
Assay: Antiproliferative activity against human Caco-2 cell line at 1000 uM relative to control
Type: functional
Outline: as §1

SMILES	inhibition at 1000 µM [%]
N[C@@H](Cc1ccc(O)cc1)C(=O)N[C@@H](C(=O)O)C1C2CC3CC(C2)CC1C3 (stereo partly drawn)	16

System: MCF7
Assay: Antiproliferative activity against human MCF7 cell line at 10 uM relative to control
Type: functional
Outline: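 MTT assay on monolayer cells grown in DMEM with 10% FBS, 2 mM glutamine, penicillin and streptomycin, at 37 °C in 5% CO2. Cells were plated at 2 × 10^4 cells/mL on day 0. After 24 h the medium was replaced with fresh medium containing compound (working dilutions in PBS from 10% DMSO/water stock), then incubated 72 h. Percent growth inhibition was calculated against untreated cells after blank subtraction. Values are means of three experiments run in triplicate.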

SMILES	inhibition at 10 µM [%]
N[C@@H](Cc1ccc(O)cc1)C(=O)N[C@@H](C(=O)O)C1C2CC3CC(C2)CC1C3 (stereo partly drawn)	2.6

System: MCF7
Assay: Antiproliferative activity against human MCF7 cell line at 100 uM relative to control
Type: functional
Outline: as §1

SMILES	inhibition at 100 µM [%]
N[C@@H](Cc1ccc(O)cc1)C(=O)N[C@@H](C(=O)O)C1C2CC3CC(C2)CC1C3 (stereo partly drawn)	7.7

System: MCF7
Assay: Antiproliferative activity against human MCF7 cell line at 1000 uM relative to control
Type: functional
Outline: as §1

SMILES	inhibition at 1000 µM [%]
N[C@@H](Cc1ccc(O)cc1)C(=O)N[C@@H](C(=O)O)C1C2CC3CC(C2)CC1C3 (stereo partly drawn)	18.7

System: HEp-2
Assay: Antiproliferative activity against human HEp2 cell line at 10 uM relative to control
Type: functional
Outline: as §1

SMILES	inhibition at 10 µM [%]
N[C@@H](Cc1ccc(O)cc1)C(=O)N[C@@H](C(=O)O)C1C2CC3CC(C2)CC1C3 (stereo partly drawn)	4.9

System: HEp-2
Assay: Antiproliferative activity against human HEp2 cell line at 100 uM relative to control
Type: functional
Outline: as §1

SMILES	inhibition at 100 µM [%]
N[C@@H](Cc1ccc(O)cc1)C(=O)N[C@@H](C(=O)O)C1C2CC3CC(C2)CC1C3 (stereo partly drawn)	1.9

System: HEp-2
Assay: Antiproliferative activity against human HEp2 cell line at 1000 uM relative to control
Type: functional
Outline: as §1

SMILES	inhibition at 1000 µM [%]
N[C@@H](Cc1ccc(O)cc1)C(=O)N[C@@H](C(=O)O)C1C2CC3CC(C2)CC1C3 (stereo partly drawn)	16.2

System: HeLa
Assay: Antiproliferative activity against human HeLa cell line at 10 uM relative to control
Type: functional
Outline: as §1

SMILES	inhibition at 10 µM [%]
N[C@@H](Cc1ccc(O)cc1)C(=O)N[C@@H](C(=O)O)C1C2CC3CC(C2)CC1C3 (stereo partly drawn)	17.1

System: HeLa
Assay: Antiproliferative activity against human HeLa cell line at 100 uM relative to control
Type: functional
Outline: as §1

SMILES	inhibition at 100 µM [%]
N[C@@H](Cc1ccc(O)cc1)C(=O)N[C@@H](C(=O)O)C1C2CC3CC(C2)CC1C3 (stereo partly drawn)	11

System: SW-620
Assay: Antiproliferative activity against human SW620 cell line at 1 uM relative to control
Type: functional
Outline: as §1

SMILES	inhibition at 1 µM [%]
N[C@@H](Cc1ccc(O)cc1)C(=O)N[C@@H](C(=O)O)C1C2CC3CC(C2)CC1C3 (stereo partly drawn)	10.7

System: Caco-2
Assay: Antiproliferative activity against human Caco-2 cell line at 1 uM relative to control
Type: functional
Outline: as §1

SMILES	inhibition at 1 µM [%]
N[C@@H](Cc1ccc(O)cc1)C(=O)N[C@@H](C(=O)O)C1C2CC3CC(C2)CC1C3 (stereo partly drawn)	22.2

System: MCF7
Assay: Antiproliferative activity against human MCF7 cell line at 1 uM relative to control
Type: functional
Outline: as §1

SMILES	inhibition at 1 µM [%]
N[C@@H](Cc1ccc(O)cc1)C(=O)N[C@@H](C(=O)O)C1C2CC3CC(C2)CC1C3 (stereo partly drawn)	1.6

System: HEp-2
Assay: Antiproliferative activity against human HEp2 cell line at 1 uM relative to control
Type: functional
Outline: as §1

SMILES	inhibition at 1 µM [%]
N[C@@H](Cc1ccc(O)cc1)C(=O)N[C@@H](C(=O)O)C1C2CC3CC(C2)CC1C3 (stereo partly drawn)	8.5

System: HeLa
Assay: Antiproliferative activity against human HeLa cell line at 1 uM relative to control
Type: functional
Outline: as §1

SMILES	inhibition at 1 µM [%]
N[C@@H](Cc1ccc(O)cc1)C(=O)N[C@@H](C(=O)O)C1C2CC3CC(C2)CC1C3 (stereo partly drawn)	7.2

System: HBL
Assay: Antiproliferative activity against human HBL cell line at 1 uM relative to control
Type: functional
Outline: as §1

SMILES	inhibition at 1 µM [%]
N[C@@H](Cc1ccc(O)cc1)C(=O)N[C@@H](C(=O)O)C1C2CC3CC(C2)CC1C3 (stereo partly drawn)	3

System: HT-29
Assay: Antiproliferative activity against human HT29 cell line at 1 uM relative to control
Type: functional
Outline: as §1

SMILES	inhibition at 1 µM [%]
N[C@@H](Cc1ccc(O)cc1)C(=O)N[C@@H](C(=O)O)C1C2CC3CC(C2)CC1C3 (stereo partly drawn)	0.7

— ChEMBL document CHEMBL1147809, “Tumor-cell-targeted methionine-enkephalin analogues containing unnatural amino acids: design, synthesis, and in vitro antitumor activity” (2006)
